These results are taken from ChEMBL document CHEMBL4028864 (J Med Chem, 2017).

The source made the active and inactive calls. The calls are words filed in the database; no cut-off is given here.

Series [1] concerns the target T1, Protein deacetylase HDAC6 (Homo sapiens, UniProt Q9UBN7).
T1 sequence (Q9UBN7 whole entry): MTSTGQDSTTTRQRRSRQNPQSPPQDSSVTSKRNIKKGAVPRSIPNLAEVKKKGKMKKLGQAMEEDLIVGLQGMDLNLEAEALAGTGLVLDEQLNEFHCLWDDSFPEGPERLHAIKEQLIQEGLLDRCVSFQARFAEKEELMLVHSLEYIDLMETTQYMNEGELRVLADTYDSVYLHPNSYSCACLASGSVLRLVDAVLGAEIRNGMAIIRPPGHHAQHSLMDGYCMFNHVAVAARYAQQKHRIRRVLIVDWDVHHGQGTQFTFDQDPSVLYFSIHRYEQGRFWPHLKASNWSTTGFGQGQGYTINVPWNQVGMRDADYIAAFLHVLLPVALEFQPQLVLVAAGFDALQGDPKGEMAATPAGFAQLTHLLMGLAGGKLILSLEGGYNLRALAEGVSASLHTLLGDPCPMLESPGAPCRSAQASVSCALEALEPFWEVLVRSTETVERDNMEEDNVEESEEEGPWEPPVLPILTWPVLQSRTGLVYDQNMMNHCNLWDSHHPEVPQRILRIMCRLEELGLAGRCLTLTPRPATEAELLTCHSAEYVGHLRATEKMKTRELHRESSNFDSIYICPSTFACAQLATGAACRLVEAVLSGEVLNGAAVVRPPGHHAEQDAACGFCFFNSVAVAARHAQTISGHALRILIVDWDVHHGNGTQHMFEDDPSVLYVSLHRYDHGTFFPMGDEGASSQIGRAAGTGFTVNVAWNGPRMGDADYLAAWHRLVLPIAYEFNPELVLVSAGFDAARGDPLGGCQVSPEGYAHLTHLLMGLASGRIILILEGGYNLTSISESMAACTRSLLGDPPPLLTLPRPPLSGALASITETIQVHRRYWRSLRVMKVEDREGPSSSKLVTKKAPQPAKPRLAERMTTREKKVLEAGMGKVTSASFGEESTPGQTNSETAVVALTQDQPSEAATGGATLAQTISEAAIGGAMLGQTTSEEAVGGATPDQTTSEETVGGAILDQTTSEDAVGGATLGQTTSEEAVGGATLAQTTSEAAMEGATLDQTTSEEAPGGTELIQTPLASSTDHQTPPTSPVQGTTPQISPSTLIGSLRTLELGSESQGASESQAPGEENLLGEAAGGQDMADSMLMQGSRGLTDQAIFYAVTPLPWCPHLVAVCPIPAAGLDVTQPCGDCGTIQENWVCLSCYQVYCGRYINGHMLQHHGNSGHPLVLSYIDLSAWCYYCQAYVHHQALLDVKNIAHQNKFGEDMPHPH
Kind of series: Inhibition of N-terminal GST tagged human HDAC6 (1 to 1215 residues) expressed in baculovirus infected insect cells using RHKKAc as substrate in presence of ATP.

The target in series [2] is Tyrosine-protein kinase JAK2 (Homo sapiens, UniProt O60674). Kind of series: Inhibition of human JAK2 using poly[Glu:Tyr] as substrate in presence of [gamma-33P]-ATP.
Sequence of Tyrosine-protein kinase JAK2 (O60674 whole entry): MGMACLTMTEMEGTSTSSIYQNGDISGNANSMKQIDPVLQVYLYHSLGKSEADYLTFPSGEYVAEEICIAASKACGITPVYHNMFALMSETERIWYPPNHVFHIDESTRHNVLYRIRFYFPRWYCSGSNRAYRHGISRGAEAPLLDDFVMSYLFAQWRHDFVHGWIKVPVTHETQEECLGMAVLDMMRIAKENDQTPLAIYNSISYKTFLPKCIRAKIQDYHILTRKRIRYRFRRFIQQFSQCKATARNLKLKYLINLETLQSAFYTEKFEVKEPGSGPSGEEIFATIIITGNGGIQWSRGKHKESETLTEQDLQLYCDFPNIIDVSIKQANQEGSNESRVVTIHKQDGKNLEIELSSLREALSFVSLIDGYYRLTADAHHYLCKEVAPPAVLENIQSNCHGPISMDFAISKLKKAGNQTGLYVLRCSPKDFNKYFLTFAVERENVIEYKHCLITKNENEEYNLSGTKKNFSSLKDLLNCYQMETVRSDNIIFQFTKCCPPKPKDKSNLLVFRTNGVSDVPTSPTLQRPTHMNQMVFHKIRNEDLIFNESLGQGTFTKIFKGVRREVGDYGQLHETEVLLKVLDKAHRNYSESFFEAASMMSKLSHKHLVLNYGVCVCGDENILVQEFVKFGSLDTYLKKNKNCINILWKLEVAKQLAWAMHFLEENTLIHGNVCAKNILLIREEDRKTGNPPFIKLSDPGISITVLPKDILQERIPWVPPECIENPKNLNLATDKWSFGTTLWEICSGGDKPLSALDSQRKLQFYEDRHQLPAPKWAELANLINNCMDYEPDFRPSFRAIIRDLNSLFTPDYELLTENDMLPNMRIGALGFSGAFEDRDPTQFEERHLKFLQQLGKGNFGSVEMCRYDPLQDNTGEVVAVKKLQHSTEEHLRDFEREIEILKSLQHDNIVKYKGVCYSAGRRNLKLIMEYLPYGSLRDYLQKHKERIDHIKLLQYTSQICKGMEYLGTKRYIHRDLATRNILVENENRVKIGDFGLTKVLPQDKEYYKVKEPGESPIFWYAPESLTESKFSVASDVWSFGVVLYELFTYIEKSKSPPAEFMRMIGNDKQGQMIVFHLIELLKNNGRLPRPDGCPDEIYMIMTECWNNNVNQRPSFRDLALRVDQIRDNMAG
For series [3], the target named is T2, Tyrosine-protein kinase JAK3 (Homo sapiens, UniProt P52333).
T2 sequence (P52333 whole entry): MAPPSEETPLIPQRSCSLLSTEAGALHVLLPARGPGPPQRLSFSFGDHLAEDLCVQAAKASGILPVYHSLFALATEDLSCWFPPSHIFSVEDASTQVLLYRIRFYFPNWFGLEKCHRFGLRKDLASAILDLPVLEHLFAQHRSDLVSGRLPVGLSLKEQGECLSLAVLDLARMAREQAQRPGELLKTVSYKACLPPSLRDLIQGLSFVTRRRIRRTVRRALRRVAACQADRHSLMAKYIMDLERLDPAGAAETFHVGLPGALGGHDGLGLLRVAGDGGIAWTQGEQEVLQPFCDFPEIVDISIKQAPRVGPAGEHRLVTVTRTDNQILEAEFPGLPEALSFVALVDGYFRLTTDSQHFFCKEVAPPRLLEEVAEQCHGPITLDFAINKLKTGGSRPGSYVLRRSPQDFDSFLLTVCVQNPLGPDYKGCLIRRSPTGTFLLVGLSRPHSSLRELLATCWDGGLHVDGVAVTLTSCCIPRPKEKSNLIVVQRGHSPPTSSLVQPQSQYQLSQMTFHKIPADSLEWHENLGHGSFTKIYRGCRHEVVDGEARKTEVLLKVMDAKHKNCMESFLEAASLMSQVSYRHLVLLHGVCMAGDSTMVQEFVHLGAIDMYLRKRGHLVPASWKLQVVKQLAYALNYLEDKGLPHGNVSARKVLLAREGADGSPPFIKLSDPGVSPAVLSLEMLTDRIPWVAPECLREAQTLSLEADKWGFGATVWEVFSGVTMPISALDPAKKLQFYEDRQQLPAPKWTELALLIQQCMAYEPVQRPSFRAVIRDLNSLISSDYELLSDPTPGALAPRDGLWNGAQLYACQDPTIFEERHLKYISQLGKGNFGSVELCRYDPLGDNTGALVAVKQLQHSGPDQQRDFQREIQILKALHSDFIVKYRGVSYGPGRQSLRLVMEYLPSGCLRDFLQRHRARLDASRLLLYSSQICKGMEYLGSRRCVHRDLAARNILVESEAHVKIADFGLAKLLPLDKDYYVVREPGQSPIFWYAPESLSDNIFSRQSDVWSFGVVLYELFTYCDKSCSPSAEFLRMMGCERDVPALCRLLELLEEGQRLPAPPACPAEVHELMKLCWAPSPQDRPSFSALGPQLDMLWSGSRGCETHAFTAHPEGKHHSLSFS
Kind of series: Inhibition of human JAK3 using GEEEEYFELVKKKK as substrate in presence of [gamma-33P]-ATP. In short, it runs like this:
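Kinase inhibition was tested by radiometric "Hotspot" profiling at a contract laboratory with 10 μM ATP.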

In series [4] the test system is MCF7. Kind of series: cells. It is filed as functional, cell-based. The note with it: Homo sapiens, MCF7, 72 h.
In series [5] the test system is HL-60. Description: Antiproliferative activity against human HL60 cells. It counts as functional, cell-based.
Series [6] deals with MOLM-14. Description: cells. To be noted: Homo sapiens, MOLM-14, 48 h. It is filed as functional, cell-based.
Series [7] in a line: cells. It counts as functional, cell-based. To be noted: Homo sapiens, NKYS, 48 h.
Series [8] in a line: cells. It counts as functional, cell-based. The note with it: Homo sapiens, KHYG, 48 h.
Series [9] can be described thus: AUC (0 to infinity) in Wistar rat at 5 mg/kg, po administered via gavage by LC-MS/MS analysis. The note with it: in vivo. Also noted: dose 5 mg/kg, time infinity, route oral. It is filed as ADME, organism-based. In a few lines: (§1)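 Wistar rats given a single 5 mg/kg oral dose. Plasma concentration–time profiles were plotted as mean ± SEM and sampled through 24 h postdose.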

A short description of series [10]: Oral bioavailability in Wistar rat at 5 mg/kg administered via gavage by LC-MS/MS analysis. The note with it: in vivo. It is filed as ADME, organism-based. In short, it runs like this: as §1
Series [11] concerns the target Protein deacetylase HDAC6 (Homo sapiens) (UniProt Q9UBN7). Description: Inhibition of HDAC6 in human KMS-12-BM cells assessed as increase in acetylated tubulin level up to 6 uM after 16 hrs by immunoblotting analysis. It is filed as cell-based. In a few lines:
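KMS-12-BM and MOLM-14 cells were treated for 16 h and then lysed. Acetylated tubulin was detected by immunoblotting, and membranes were reprobed for total tubulin as loading control.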
(A western blot detects proteins with antibodies after separation by electrophoresis.)

Broadly, the IC50 is the point on the concentration scale where inhibition reaches its midpoint. A word on the AUC(0-inf): it is the area under the concentration-time curve extrapolated to infinity. Higher therefore signals high exposure. One may read the bioavailability as dose-corrected exposure relative to a reference, in per cent. The low end stands for poor availability, the high end for good availability. Regarding `O=C(CCCCCCn1cc(-c2ncnc3[nH]ccc23)cn1)NO`, the IC50 was determined as 0.0014 µM in series [1]; 0.075 µM in series [2]; 0.569 µM in [3]; 0.84 µM in [4]; 7.36 µM in series [5]; 0.74 µM in series [6]. In addition, the IC50 in series [7] was found to be 0.45 µM; in series [8], 0.57 µM. In addition, the AUC(0-inf) in series [9] is 12.3 ng·h/mL. The same compound came in with a bioavailability in [10] of 1.4%. Also, the inhibition entry in series [11] is “Active”.
